An excerpt weighted towards active compounds, which were near 2.9% of everything screened.
FAS-TE inh = blocks the thioesterase domain of human fatty acid synthase | P49327 | recombinant FAS-TE, OMFH fluorogenic substrate, fluorescence endpoint | inhibition, % at 15 µM | 0.67% of 360,000 active | AID 602261;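 active = compounds whose normalised, plate-corrected inhibition of enzyme fluorescence in the single-dose primary screen is 50% or more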
ADAM17 inh = inhibits human ADAM17 | 0.83% of 370,000 active | AID 720648 | P78536 | inhibition, % at 6.95 µM | recombinant ADAM17, EDANS/DABCYL FRET peptide cleavage;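 active = inhibition above the mean of compounds lying between control limits plus 3 SD, set per campaign, cut at about 8.5% in these data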
CendR NRP1 mod = alters CendR peptide binding to human NRP-1 | inhibition, % at 25 µM | FAM-RPARPAR peptide binding to NRP-1, fluorescence polarization | 0.85% of 360,000 active | O14786;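 active = inhibition or corrected inhibition above about 18%, plus a signal ratio from 0.5 to 1.5, limit read from the data, passing the limit was not always enough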
ADAM10 inh = ADAM10 inhibition, QFRET primary screen | O14672 | recombinant ADAM10, EDANS/DABCYL FRET peptide cleavage, 3 h | inhibition, % at 7 µM | 0.62% of 370,000 active;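 active = inhibition above a per-campaign cutoff equal to the mean of compounds falling between control-based bounds plus 3 SD, cut at about 20% in these data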
Target sequence (O14672 214-748 limits assumed): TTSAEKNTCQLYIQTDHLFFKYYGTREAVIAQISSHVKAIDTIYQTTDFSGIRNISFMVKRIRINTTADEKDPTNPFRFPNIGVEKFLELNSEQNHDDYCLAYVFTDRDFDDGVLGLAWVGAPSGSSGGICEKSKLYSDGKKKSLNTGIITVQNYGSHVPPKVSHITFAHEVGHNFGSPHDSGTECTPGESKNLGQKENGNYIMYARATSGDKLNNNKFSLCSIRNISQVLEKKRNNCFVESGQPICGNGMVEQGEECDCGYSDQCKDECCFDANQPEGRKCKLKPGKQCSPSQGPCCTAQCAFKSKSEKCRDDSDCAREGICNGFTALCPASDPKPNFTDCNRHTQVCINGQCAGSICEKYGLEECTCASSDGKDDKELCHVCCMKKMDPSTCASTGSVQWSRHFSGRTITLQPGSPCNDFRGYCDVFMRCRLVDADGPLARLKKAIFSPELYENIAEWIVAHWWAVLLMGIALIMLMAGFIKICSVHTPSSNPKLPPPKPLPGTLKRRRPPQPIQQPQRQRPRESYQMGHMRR
CaV13 FRET inh = Disruptors of the CACNA1D IQ motif to Ca2+-dependent inactivation inhibitor domain association, primary screening, Förster resonance energy transfer in intact living …; HEK cells, CFP/YFP FRET ICDI-IQ, plate reader, 10 min; percent FRET-ratio fall versus neutral wells; inhibition, % at 12.3 µM; 0.098% of 340,000 active;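 active = mean replicate inhibition of at least 30% and at least 1% of replicates passing that level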
Arrestin-AP2 inh = blocks beta-arrestin peptide binding to AP2 adaptin; inhibition, % at 10 µM; FITC-arrestin peptide / GST-AP2 beads, flow cytometry; AP2 beta2 appendage carries R879A mutation; 0.31% of 340,000 active;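 active = inhibition above a set limit, near 3 SD of compounds lacking own fluorescence, cut at about 54% in these data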
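test system = AP2 appendage R879A on GSH beads | buffer or medium = PBS plus Tween 20 (0.05%) and BSA (0.1%) | incubation = 12 min plus 1 h, RT | detection = bead flow cytometry, FITC channel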
ADAM10 confirm = confirmation of inhibitors of human ADAM10. shares compounds with ADAM10 inh. ADAM10 QFRET peptide cleavage, EDANS fluorescence. inhibition, % at 6.95 µM. 1% of 2,100 active. AID 743208;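 active = inhibition above about 20% chosen separately for each screening run, limit read from the data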
ADAM17 ctr = ADAM17 inhibition, counter-screen for ADAM10 exosite hits. shares compounds with ADAM10 inh. ADAM17 QFRET peptide cleavage, EDANS fluorescence. inhibition, % at 6.95 µM. 0.5% of 2,100 active. AID 743214;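 active = mean triplicate inhibition above the solvent-only control wells' mean plus 3 SD, cut at about 12% in these data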
ADAM10 ctr = inhibits human ADAM10 in ADAM17 exosite counter-screen; shares compounds with ADAM17 inh; recombinant ADAM10, EDANS/DABCYL FRET peptide cleavage, 3 h; inhibition, % at 6.95 µM; 47% of 2,900 active;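 active = mean inhibition over the triplicate runs exceeds the activity threshold set in the earlier primary screen, cut at about 20% in these data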
ADAM17 confirm = confirmation of inhibitors of human ADAM17 | AID 743257 | inhibition, % at 6.95 µM | recombinant ADAM17, EDANS/DABCYL QFRET peptide cleavage | shares compounds with ADAM17 inh | 65% of 2,900 active;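 active = mean inhibition across replicates above the hit cutoff set in the primary screen, cut at about 8.5% in these data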
Of the large screens only hits and unclear results are named; the others gave an inactive call (follow-up assays come after a bar, where shown).

Cc1cnc(NC(=O)c2cc(S(=O)(=O)N(C)C)ccc2N2CCCC2)s1	none (no result: Arrestin-AP2 inh)
C[C@@H]1CN([C@@H](C)CO)C(=O)CCCn2nncc2CO[C@H]1CN(C)C(=O)CCC(F)(F)F	none (no result: Arrestin-AP2 inh)
CC(=O)Nc1ccc(CN(C)c2c(C)nc3ccc(C(=O)N(C)Cc4ccccc4)cn23)cc1	none (no result: Arrestin-AP2 inh)
Cc1ccc(-c2nc(SC(C)C(=O)NC3CC3)n[nH]2)cc1 (centres undefined)	none (no result: Arrestin-AP2 inh)
CCOc1ccc(/C=C2/C(=O)N(c3ccc(OC)cc3)C(=S)N2CC(=O)OC)cc1OCC	none (no result: CaV13 FRET inh)
Cc1ccccc1OCCC(=O)OCC(=O)Nc1cc(S(=O)(=O)N2CCOCC2)ccc1Cl	ADAM17 inh 11 | ADAM10 ctr inactive | ADAM17 confirm inactive
Cc1ccc(/C(CSc2nccn2-c2ncc(C(F)(F)F)cc2Cl)=N\O)cc1	ADAM17 inh 15 (no result: CaV13 FRET inh) | ADAM10 ctr inactive | ADAM17 confirm 9.1
CC(OC(=O)CCCCCN=C1NS(=O)(=O)c2ccccc21)C(=O)Nc1cc(Cl)cc(Cl)c1 (centres undefined)	ADAM17 inh 15, ADAM10 inh 29 | ADAM10 confirm inactive | ADAM17 ctr inactive | ADAM10 ctr inactive | ADAM17 confirm 15
CCCCCc1c(-c2ccc(Br)cc2)ncn1CCc1ccccc1OC	none (no result: Arrestin-AP2 inh)
CC(C)(C)c1cc2nc(NCCOc3ccccc3)ccn2n1	none (no result: Arrestin-AP2 inh)
CN(C)S(=O)(=O)c1cccc(NC(=O)COC(=O)c2cccc(S(=O)(=O)N3CCc4ccccc4C3)c2)c1	ADAM17 inh 11, ADAM10 inh 23 | ADAM10 confirm inactive | ADAM17 ctr inactive | ADAM10 ctr inactive | ADAM17 confirm 12
COC(=O)[C@]12C[C@H](CC(=O)N3CCCC3)C(=O)N(CCC3=CCCCC3)C1=C[C@H](C(C)(C)C)O[C@@H]2C	none (no result: FAS-TE inh, CendR NRP1 mod, Arrestin-AP2 inh)
CCn1c(=O)n(CC(=O)NCc2ccccc2OC)c(=O)c2ccccc21	none
Cc1ccc(-n2c(SCC(=O)N3CCOCC3)nc(O)c(Cc3ccccc3)c2=O)cc1	none (no result: CaV13 FRET inh)
Cc1ccc(NC(=O)c2cc(S(=O)(=O)Nc3ccc(C)cc3)cs2)cc1	ADAM17 inh 10.1, ADAM10 inh 26.7 (no result: CaV13 FRET inh) | ADAM10 confirm inactive | ADAM17 ctr inactive | ADAM10 ctr 45.3 | ADAM17 confirm 18.8
COC(=O)c1ccc(N2CCC(c3cc(-c4ccc(OC)cc4)n[nH]3)CC2)c([N+](=O)[O-])c1	ADAM17 inh 11.7, ADAM10 inh 28.6 | ADAM10 confirm inactive | ADAM17 ctr inactive | ADAM10 ctr 34.7 | ADAM17 confirm 18.5
CNc1nc(N)c([N+](=O)[O-])c(Nc2ccccc2)n1	none (no result: FAS-TE inh, CendR NRP1 mod, CaV13 FRET inh, Arrestin-AP2 inh)
COc1ccc2nc(NC(=O)C3CCCN3S(=O)(=O)c3ccc(C)cc3)sc2c1 (centres undefined)	ADAM17 inh 8.6, ADAM10 inh 21.9 (no result: CaV13 FRET inh) | ADAM10 confirm inactive | ADAM17 ctr inactive | ADAM10 ctr inactive | ADAM17 confirm inactive
COc1ccc(C(=O)Nc2ccc(S(=O)(=O)N3CCc4ccccc43)cc2)cc1	ADAM17 inh 9.2 (no result: CaV13 FRET inh) | ADAM10 ctr 21 | ADAM17 confirm 15
CN(c1ccccc1)S(=O)(=O)c1ccc(NC(=O)CC(=O)c2ccccc2)cc1	none
COCCNC(=O)C1(S(=O)(=O)c2ccccc2)CC=CC1	none
O=C(NCc1ccc(Cl)c(Cl)c1)c1cc(C2CCCCN2C(=O)CCc2ccccc2)on1 (centres undefined)	ADAM17 inh 9.2, ADAM10 inh 25.1 (no result: Arrestin-AP2 inh) | ADAM10 confirm inactive | ADAM17 ctr inactive | ADAM10 ctr inactive | ADAM17 confirm 10.4
CC(=O)c1ccc(N2CCC(c3cc(-c4ccc(Cl)cc4)n[nH]3)CC2)c([N+](=O)[O-])c1	none (no result: ADAM17 inh, ADAM10 inh, CaV13 FRET inh)
Cc1ccc(-c2[nH]nc(N)c2N=Nc2cccc(Cl)c2C)cc1	none
Cc1ccc2c(c1)C1CS(=O)(=O)N(CCc3ccccc3)CN1C2 (centres undefined)	none (no result: FAS-TE inh, CendR NRP1 mod, CaV13 FRET inh, Arrestin-AP2 inh)
Cc1ccc(-c2[nH]nc(N)c2N=Nc2ccccc2C)cc1	ADAM17 inh 9.7 | ADAM10 ctr 25 | ADAM17 confirm 16
CC(C)(C)NC(=O)C1(C)CCC(=O)N1CC(F)(F)F (centres undefined)	none (no result: Arrestin-AP2 inh)
CS(=O)(=O)N1CCc2cc(C(=O)Nc3ccc(Br)cc3)ccc21	ADAM17 inh 9.0 | ADAM10 ctr inactive | ADAM17 confirm inactive
CC1(c2nnc(Cc3ccccc3)o2)CC(c2ccccc2)=NO1 (centres undefined)	none
COc1ccc(C2C3C(=O)N(Cc4ccccc4)C(=O)C3ON2c2ccccc2)c(OC)c1OC (centres undefined)	ADAM17 inh 10.7, ADAM10 inh 21.0 | ADAM10 confirm inactive | ADAM17 ctr inactive | ADAM10 ctr 31.8 | ADAM17 confirm 16.7
COc1ccc(OC)c(NC(=O)CNC(c2ccccc2)c2ccccc2)c1	ADAM17 inh 13.9, ADAM10 inh 24.5 | ADAM10 confirm inactive | ADAM17 ctr inactive | ADAM10 ctr 37.0 | ADAM17 confirm 14.0
O=C1NC[C@@H](Cc2cccc3ccccc23)N(CCCCC2CCCCC2)C1=O	ADAM17 inh 11 | ADAM10 ctr inactive | ADAM17 confirm inactive
C=CC[C@H]1c2ccccc2[C@H]2N3N=Cc4ccccc4[C@H]3[C@H](CCc3ccccc3)C(=O)N2N1C(=O)c1ccccc1	ADAM17 inh 11 (no result: FAS-TE inh, CendR NRP1 mod, CaV13 FRET inh, Arrestin-AP2 inh) | ADAM10 ctr inactive | ADAM17 confirm inactive
COc1cccc(/C=C/C(=O)OCC(=O)Nc2ccc(Cl)c(S(=O)(=O)N(C)C)c2)c1	none
O=C(NCc1cc(C(F)(F)F)cc(C(F)(F)F)c1)C1CC(c2ccccc2C(F)(F)F)=NO1 (centres undefined)	ADAM17 inh 17.1, ADAM10 inh 30.7 (no result: FAS-TE inh, CendR NRP1 mod, Arrestin-AP2 inh) | ADAM10 confirm inactive | ADAM17 ctr inactive | ADAM10 ctr 48.8 | ADAM17 confirm 25.3

Bioassay records: PubChem BioAssay, several laboratories
